The list is not random: actives were taken first. Their share in the collection is about 3.8%.
Lipid droplet: modulators of hepatic lipid droplet formation | 0.4% of 240,000 active | inhibition, % at 6.5 µM | AML12 mouse hepatocytes, oleate lipid droplets, BODIPY imaging | AID 1656;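 active = lipid droplet intensity inhibited by at least 50%, with more than 500 cells counted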
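Assay system: AML12 mouse liver cells | Compound: 6.5 µM single-point dosing | Schedule: Overnight exposure | Technique: Fluorescence imaging, 20x objective, two fields per well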
RGS4 block: inhibitors of human RGS4; B-score at 10 µM; P49798; 0.45% of 310,000 active; HEK293 M3R/RGS4 inducible, Fluo-4 calcium flux; active compounds read high; triggered by carbachol at its EC20;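 active = B-score, a plate-corrected calcium signal, over three deviations above library mean, with baseline fluorescence within five deviations of library mean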;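 also: RGS4 expression induced by doxycycline in cells with stable M3 receptor; B-score is computed from the integrated fluorescence ratio over baseline after carbachol; higher B-score means a larger calcium signal and so more RGS4 inhibition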
Target sequence (P49798 whole entry, looked up): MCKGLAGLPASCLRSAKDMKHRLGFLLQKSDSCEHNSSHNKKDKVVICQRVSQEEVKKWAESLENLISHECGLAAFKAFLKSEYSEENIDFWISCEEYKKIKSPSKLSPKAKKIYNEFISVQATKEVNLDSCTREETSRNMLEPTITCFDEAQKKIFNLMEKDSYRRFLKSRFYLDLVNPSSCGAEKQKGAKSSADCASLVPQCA
MrgX1 antag: human MrgX1 receptor antagonism, primary screen | Q96LB2 | B-score at 10 µM | 1.3% of 310,000 active | AID 588676 | MRGX1-HEK293 calcium flux, Fluo-4, BAM8-22 antagonism; active compounds read low;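 active = calcium-response B-score plate-corrected more than 3 library SD below zero, starting fluorescence within 5 deviations, no agonist response on first addition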;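 also: peak minus trough fluorescence over baseline after final BAM8-22 challenge near maximal dose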
Target sequence (Q96LB2 whole entry, looked up): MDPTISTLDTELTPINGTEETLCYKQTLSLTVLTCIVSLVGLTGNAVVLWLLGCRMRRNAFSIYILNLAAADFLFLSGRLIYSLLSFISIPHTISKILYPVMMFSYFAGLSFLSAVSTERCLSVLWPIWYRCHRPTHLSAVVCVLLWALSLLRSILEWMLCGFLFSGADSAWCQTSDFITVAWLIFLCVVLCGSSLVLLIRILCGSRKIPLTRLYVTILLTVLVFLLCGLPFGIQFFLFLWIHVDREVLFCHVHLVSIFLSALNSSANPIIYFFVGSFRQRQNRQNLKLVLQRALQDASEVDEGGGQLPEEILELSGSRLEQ
MrgX1 agonist: activates human MrgX1 receptor signaling. Q96LB2. MrgX1-HEK293 cells, Fluo-4 calcium fluorescence, agonist mode; active compounds read high. B-score at 10 µM. 0.44% of 310,000 active. AID 588627;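 active = calcium response B-score plate-corrected fluorescence ratio at least 3 library SD, with starting fluorescence B-score inside 5 SD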
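times = overnight plating, then 30 min 37 °C plus 30 min room-temperature dye loading | assay system = stable human MrgX1 HEK293 cell line | input = fifteen thousand cells per well | signal = kinetic calcium dye fluorescence, Fluo-4 NW | dosing = compound delivered in addition one of three | read-out = B-scored fluorescence response ratio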
MrgX1 allo act: allosterically activates human MrgX1 receptor signaling; MrgX1-HEK293, Fluo-4 calcium flux, FDSS; active compounds read high; B-score at 10 µM; 0.63% of 310,000 active;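 active = plate-corrected calcium response at least 3 library SD above typical, normal starting fluorescence, not activating the receptor alone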;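 also: compound read alongside a low EC10 to EC30 dose of BAM8-22 agonist; peak minus trough fluorescence over baseline measured at the second addition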
RGS4 pot: RGS4 potentiation or activation; HEK293 M3R/inducible RGS4, carbachol calcium flux Fluo4; active compounds read low; B-score at 10 µM; 0.92% of 310,000 active;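 active = B-score of the integrated calcium signal more than 4 SD below the library mean, with starting fluorescence not abnormally high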;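 also: negative B-score means reduced calcium response which marks RGS4 activation or potentiation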
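Assay system: Inducible-RGS4 HEK293 cells carrying M3 receptor | Schedule: Compound preincubation 20 min at room temperature before agonist | Signal: Kinetic calcium fluorescence imaging with Fluo4-AM dye, 2 µM | Read-out basis: B score from integrated fluorescence ratio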
RGS4 act valid: confirmation of RGS4 activators. HEK293 M3R/RGS4 inducible, carbachol calcium flux Fluo4. shares compounds with RGS4 pot. 89% of 1,100 active. inhibition, % at 10 µM;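 active = inhibition above 3 SD of the buffer control wells, cut at about 41% in these data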;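 also: signal is the integrated peak-minus-minimum Fluo4 fluorescence over baseline ratio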
RGS4 act ctr: activity in cells without induced RGS4 expression | HEK293 M3R non-induced RGS4, Fluo4 calcium flux; after carbachol challenge at its EC90 | inhibition, % at 10 µM | 82% of 1,100 active | shares compounds with RGS4 pot;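 active = inhibition exceeding 3 SD of buffer-only control wells, cut at about 26% in these data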;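 also: percent drop in integrated peak-minus-baseline over baseline Fluo4 ratio after carbachol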
A number is an active result; n = inactive; x = not tested or not shown.

SMILES	Lipid droplet	RGS4 block	MrgX1 antag	MrgX1 agonist	MrgX1 allo act	RGS4 pot	RGS4 act valid	RGS4 act ctr
O=C(Nc1ccncc1)c1ccccc1Cl	n	n	n	n	n	n	x	x
Clc1ccc(OCCCCCN2CCCC2)c(Br)c1	n	n	n	n	n	-8	89	84
CSc1n[nH]c(NC2=CC(=O)CCC2)n1	x	n	n	n	n	-7.66	n	n
N#C/C(=C\c1ccc(O)c(O)c1)C(=O)Nc1cccc2ncccc12	n	n	n	n	n	n	x	x
Nc1ncc(Br)cc1S(=O)(=O)NCCC(=O)N1CCN(c2ccccn2)CC1	n	n	n	n	n	-8.7	75	84
O=C(c1ccc(-c2nc3ccccc3s2)o1)N1CCN(c2ccccc2O)CC1	n	n	n	n	n	-8.3	86	53
CC1CCN(c2ccccc2NC(=O)c2ccc(Br)o2)CC1	n	n	n	n	n	-9.4	54	n
COc1ccc(CCNC(=O)CCS(=O)(=O)c2ccc(C)cc2)cc1OC	n	n	n	n	n	n	x	x
CC(=O)Nc1ccc(CN2CCN(C3CCCC3)C(CCO)C2)cc1 (configuration not stated)	n	n	n	n	n	-8	88	52
Cc1[nH]c2ccccc2c1CCN(Cc1cccnc1)C(=S)NC(C)(C)C	x	n	n	n	n	n	x	x
O=C(CCN1C(=O)c2ccccc2C1=O)C1=NN[C@@H]2C(=O)N(c3ccc4c(c3)OCO4)C(=O)[C@H]12	n	n	n	n	n	n	x	x
Cc1csc(NC(=O)c2c(O)c3c(n(CC(C)C)c2=O)CCCC3)n1	n	n	n	n	n	-8.9	57	n
CCCCN(C(=O)c1c(CC)noc1C)c1c(N)n(CCC)c(=O)[nH]c1=O	x	n	n	n	n	n	x	x
Cc1nn(-c2ccccc2)c(C)c1/C=N/NC(=O)CSc1nnc(SCc2cccc3ccccc23)s1	n	n	n	n	n	n	x	x
CCOC(=O)CSc1nc(C2CC2)cc(-c2ccc(F)cc2)c1C#N	x	n	n	n	n	-8.48	65.5	n
CCOC(=O)c1cc2c(ccn2C)n1CC(=O)N(Cc1ccccc1)c1ccccc1	n	n	n	n	n	n	x	x
CCN(CC)c1ccc(/C=N/NC(=O)CCC(=O)NCc2ccccc2)c(O)c1	n	n	n	n	n	n	x	x
CCOC(=O)c1ccc(Nc2cc(C)nc(-c3ccccc3O)n2)cc1	n	n	n	n	n	-8.3	90	66
COc1ccccc1NC(=O)c1ccccc1Oc1ccccc1	x	n	-5.9	n	n	-9.2	86	50
O=C(C[n+]1cc(-c2ccc(Cl)c(Cl)c2)n2c1CCC2)N1c2ccccc2Sc2ccccc21	n	n	n	n	n	-11	93	95
CC(C)Cn1c2c(c(O)c(C(=O)Nc3nccs3)c1=O)CCCC2	x	n	n	n	n	-7.7	74	41
Cc1ccccc1C(=NCCCN(C)C)c1ccccc1C	n	n	n	n	n	-9.3	88	56
COc1ccc(CNc2nc(-c3ccccc3)nn2C(=O)c2ccc([N+](=O)[O-])cc2)cc1	n	n	n	n	n	n	x	x
OCC1(Cc2ccccc2Cl)CCN(C/C=C/c2ccccc2)CC1	n	n	n	n	n	-9.2	94	83
O=C(c1cccc(COc2ccc(Cl)cc2Cl)c1)N1CCN(c2ccccn2)CC1	n	n	n	n	n	-7.9	94	80
SMILES	Lipid droplet	RGS4 block	MrgX1 antag	MrgX1 agonist	MrgX1 allo act	RGS4 pot	RGS4 act valid	RGS4 act ctr
CC(C)=CCc1c(O)cc(O)c2c1OC(c1ccc(O)cc1)CC2=O (configuration not stated)	x	n	n	n	n	-9.9	90	86
CCOc1ccc(N(CC)C(=O)Cc2c(C(=O)O)n(C)c3ccccc23)cc1	n	n	n	n	n	n	x	x
O=C(Nc1nccs1)C1CC(=O)N(c2ccc(F)cc2)C1 (configuration not stated)	n	n	n	n	n	n	x	x
CC(O)CNc1nc2ccccc2n1CC(=O)NCC(F)(F)F (configuration not stated)	n	n	n	n	n	n	x	x
COc1ccc(NC(=O)c2ccc3ccccc3n2)cc1S(=O)(=O)N1CCCCC1	n	n	n	n	n	-8.6	92	49
COc1ccc(C(=O)OCCN2C(=O)c3ccccc3C2=O)cc1	x	n	n	n	n	-8.7	40	84
OCCC1CN(Cc2cnc(N3CCCC3)s2)CCN1C1CCCC1 (configuration not stated)	n	n	n	n	n	-7.9	70	27
CC(Oc1ccc(-c2ccccc2)c(F)c1)c1ccn(S(=O)(=O)c2ccc(F)cc2)n1 (configuration not stated)	n	n	n	n	n	n	x	x
COC(C(=O)Nc1ccnn1C1CCN(Cc2ccc(C)s2)CC1)c1ccccc1 (configuration not stated)	n	n	n	n	n	n	x	x
Cc1cccc2[nH]c3c(=O)n(CCN4CCNCC4)cnc3c12	x	n	n	n	n	n	x	x
COc1cccc(/C=C2\CCc3ccccc3C2=O)c1	n	n	n	n	n	n	x	x
O=C(O)c1ccccc1NS(=O)(=O)c1ccc(NNC(=S)Nc2ccc(OC(F)F)cc2)c([N+](=O)[O-])c1	n	n	x	x	x	-11.7	n	n
CCOC(=O)C1CCCN(S(=O)(=O)c2cc3[nH]c(=O)c(=O)[nH]c3cc2C)C1 (configuration not stated)	n	n	n	n	n	n	x	x
O=C(NCC1(c2ccccc2)CCOCC1)c1cccs1	x	n	n	n	n	n	x	x
Cc1c(C(=O)N2CCN(c3ccccc3)CC2)sc2ncnc(N3CCC(C)CC3)c12	n	n	n	n	n	n	x	x
COc1ccc(CN2CCC(n3nccc3NC(=O)CCOc3ccccc3)CC2)cc1C	n	n	n	n	n	n	x	x
CN1CCCN(C(=O)CC(c2ccccc2)c2ccccc2)CC1	n	n	n	n	n	-8.1	88	47
COC(=O)c1ccccc1-c1ccc(C(c2c(C)[nH][nH]c2=O)c2c(C)[nH][nH]c2=O)o1	n	n	n	n	n	n	x	x
CC(C)OCCCNC(=O)C1CCC(CNS(=O)(=O)c2ccccc2)CC1 (configuration not stated)	n	n	n	n	n	n	x	x
CCCc1cc(=O)oc2cc(C)cc(OC(C)C(=O)N[C@@H](Cc3c[nH]c4ccccc34)C(=O)O)c12 (some centres not stated)	n	n	n	n	n	-14	n	n
CCc1nc2ccccc2c(C(=O)OCC(=O)Nc2cccc(S(=O)(=O)NC3=NCCCCC3)c2)c1C	n	n	n	n	n	-7.7	64	n

Screening data: PubChem, several laboratories
